Experiment [1] relates to Salmonella enterica subsp. enterica serovar Setubal. The experiment is described as follows: Antibacterial activity against Salmonella Setubal ATCC 19196 assessed as growth inhibition at 50 to 1.56 ug after 24 hrs by TLC assay. The class given is functional. Summed up:
(§1)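 Direct TLC bioautography: compound amounts from 50 to 1.56 μg applied to precoated TLC plates, overlaid with Mueller Hinton or Sabouraud agar inoculated with microorganism suspension (10⁵ cfu mL⁻¹). Plates incubated 24 h at 37 °C, then stained with aqueous 2,3,5-triphenyltetrazolium chloride (1 mg mL⁻¹). The lowest amount giving an inhibition zone was recorded; <50 μg counted active. Triplicate.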

For experiment [2], the system named is Escherichia coli. The experiment is described as follows: Antibacterial activity against Escherichia coli ATCC 11103 assessed as growth inhibition at 50 to 1.56 ug after 24 hrs by TLC assay. The class given is functional. Summed up: as §1
Experiment [3] deals with Kocuria rhizophila. The experiment is described as follows: Antibacterial activity against Micrococcus luteus ATCC 9341 assessed as concentration required to inhibit bacterial growth after 24 hrs by TLC assay. The class given is functional. Summed up: as §1
In experiment [4] the test system is Klebsiella pneumoniae. The experiment is described as follows: Antibacterial activity against Klebsiella pneumoniae ATCC 10031 assessed as growth inhibition at 50 to 1.56 ug after 24 hrs by TLC assay. The class given is functional. Summed up:
as §1

The test system of experiment [5] is Kocuria rhizophila. The experiment is described as follows: Antibacterial activity against Micrococcus luteus ATCC 9341 assessed as growth inhibition at 50 to 1.56 ug after 24 hrs by TLC assay. The class given is functional. Summed up: as §1
Experiment [6] has as its system Staphylococcus aureus. The experiment is described as follows: Antibacterial activity against Staphylococcus aureus ATCC 6538p assessed as concentration required to inhibit bacterial growth after 24 hrs by TLC assay. The class given is functional. Summed up: as §1
The test system of a further experiment is Candida albicans. The experiment is described as follows: Antifungal activity against Candida albicans ATCC 10231 assessed as concentration required to inhibit fungal growth after 24 hrs by TLC assay. The class given is functional. Summed up:
as §1

Experiment [7] has as its system Staphylococcus epidermidis. The experiment is described as follows: Antibacterial activity against Staphylococcus epidermidis ATCC 12228 assessed as growth inhibition at 50 to 1.56 ug after 24 hrs by TLC assay. The class given is functional. Summed up:
as §1

The test system of experiment [8] is Staphylococcus epidermidis. The experiment is described as follows: Antibacterial activity against Staphylococcus epidermidis ATCC 12228 assessed as concentration required to inhibit bacterial growth after 24 hrs by TLC assay. The class given is functional. Put shortly:
as §1

Another experiment relates to Candida dubliniensis. The experiment is described as follows: Antifungal activity against Candida dubliniensis SM 26 clinical isolate assessed as concentration required to inhibit fungal growth after 24 hrs by TLC assay. The class given is functional. Summed up:
as §1

Experiment [9] in a line: Antibacterial activity against Salmonella Setubal ATCC 19196 assessed as concentration required to inhibit bacterial growth after 24 hrs by TLC assay. The class given is functional, Salmonella enterica subsp. enterica serovar Setubal. Summed up:
as §1

Experiment [10] deals with Staphylococcus aureus. The experiment is described as follows: Antibacterial activity against Staphylococcus aureus ATCC 6538p assessed as growth inhibition at 50 to 1.56 ug after 24 hrs by TLC assay. The class given is functional. Put shortly: as §1
Another experiment relates to Saccharomyces cerevisiae. The experiment is described as follows: Antifungal activity against Saccharomyces cerevisiae ATCC 2601 assessed as concentration required to inhibit fungal growth after 24 hrs by TLC assay. The class given is functional. Put shortly:
as §1

Experiment [11] relates to Escherichia coli. The experiment is described as follows: Antibacterial activity against Escherichia coli ATCC 11103 assessed as concentration required to inhibit bacterial growth after 24 hrs by TLC assay. The class given is functional. Summed up:
as §1

For experiment [12], the system named is Klebsiella pneumoniae. The experiment is described as follows: Antibacterial activity against Klebsiella pneumoniae ATCC 10031 assessed as concentration required to inhibit bacterial growth after 24 hrs by TLC assay. The class given is functional. Summed up:
as §1

A further experiment concerns Cryptococcus neoformans. The experiment is described as follows: Antifungal activity against Cryptococcus neoformans ATCC 28952 assessed as concentration required to inhibit fungal growth after 24 hrs by TLC assay. The class given is functional. Summed up:
as §1

For a further experiment, the system named is Candida tropicalis. The experiment is described as follows: Antifungal activity against Candida tropicalis ATCC 750 assessed as concentration required to inhibit fungal growth after 24 hrs by TLC assay. The class given is functional. Put shortly: as §1

From ChEMBL document CHEMBL2407049, “Cyclopeptide alkaloids: stereochemistry and synthesis of the precursors of discarines C and D and myrianthine A” (2013) come the findings set out here.

The source made the active and inactive calls. The calls are words filed in the database; no cut-off is given here.

For the compound `CC[C@H](C)[C@H](NC(=O)[C@H](NC(=O)[C@H](CC(C)C)N(C)C)[C@H](Oc1ccc(C=O)cc1)c1ccccc1)C(=O)OC`, the “growth inhibition (GI)” value (in experiment [1]; in the experiment with Escherichia coli [2]; in the experiment with Klebsiella pneumoniae [4]; in the experiment with Kocuria rhizophila [5]; in experiment [7]; in the experiment with Staphylococcus aureus [10]) was “inactive” in each case. Moreover, the Activity (in the experiment on Kocuria rhizophila [3]; with Staphylococcus aureus [6]; in the experiment on Candida albicans; in experiment [8]; in the experiment on Candida dubliniensis; in experiment [9]) was less than 50 µg throughout. For the same compound, the Activity with Saccharomyces cerevisiae, with Escherichia coli [11], in the experiment with Klebsiella pneumoniae [12], in the experiment with Cryptococcus neoformans and with Candida tropicalis was less than 50 µg in each case.
On to `CC[C@H](C)[C@H](NC(=O)[C@H](NC(=O)[C@H](CC(C)C)NC(=O)OCc1ccccc1)[C@@H](O)c1ccccc1)C(=O)OC` (mixture of isomers), for which the Activity (in the experiment on Kocuria rhizophila [3]; with Staphylococcus aureus [6]; with Candida albicans; in experiment [8]; with Candida dubliniensis; in experiment [9]) was less than 50 µg in each case. The Activity in the experiment with Saccharomyces cerevisiae, in the experiment on Escherichia coli [11], in the experiment with Klebsiella pneumoniae [12], in the experiment with Cryptococcus neoformans and in the experiment on Candida tropicalis was less than 50 µg throughout.
As for `COC(=O)[C@H](Cc1ccccc1)NC(=O)[C@H](NC(=O)[C@@H](N)CC(C)C)[C@@H](O)c1ccccc1` (mixture of isomers), the Activity with Kocuria rhizophila [3] was less than 50 µg; in the experiment on Staphylococcus aureus [6] it was less than 50 µg; in the experiment with Candida albicans, less than 50 µg; in experiment [8] it was 3.1 µg; in the experiment with Candida dubliniensis, less than 50 µg; in experiment [9], less than 50 µg. In addition, the Activity with Saccharomyces cerevisiae is less than 50 µg; in the experiment on Escherichia coli [11], 12.5 µg; in the experiment with Klebsiella pneumoniae [12], less than 50 µg; in the experiment on Cryptococcus neoformans, less than 50 µg; in the experiment on Candida tropicalis it was less than 50 µg.
Take `COC(=O)[C@H](CC(C)C)NC(=O)[C@H](NC(=O)[C@H](CC(C)C)N(C)C)[C@@H](O)c1ccccc1` (mixture of isomers): the Activity (in the experiment with Kocuria rhizophila [3]; with Staphylococcus aureus [6]; in the experiment on Candida albicans; in experiment [8]; in the experiment on Candida dubliniensis; in [9]) was less than 50 µg each time. For the same compound, the Activity with Saccharomyces cerevisiae, in the experiment on Escherichia coli [11], with Klebsiella pneumoniae [12], in the experiment on Cryptococcus neoformans and with Candida tropicalis was less than 50 µg each time.
`CC[C@H](C)[C@H](NC(=O)[C@H](NC(=O)[C@H](CC(C)C)N(C)C)[C@@H](O)c1ccccc1)C(=O)OC` (mixture of isomers): the Activity (in the experiment with Kocuria rhizophila [3]; in the experiment on Staphylococcus aureus [6]; in the experiment with Candida albicans; in [8]; with Candida dubliniensis; in experiment [9]) was less than 50 µg each time. Moreover, the Activity with Saccharomyces cerevisiae, with Escherichia coli [11], in the experiment on Klebsiella pneumoniae [12], with Cryptococcus neoformans and with Candida tropicalis was less than 50 µg each time.
Consider `COC(=O)[C@H](CC(C)C)NC(=O)[C@@H]([C@@H](O)c1ccccc1)N1CN(C)[C@@H](CC(C)C)C1=O` (mixture of isomers), for which the Activity (in the experiment on Kocuria rhizophila [3]; in the experiment on Staphylococcus aureus [6]; in the experiment on Candida albicans; in experiment [8]; in the experiment with Candida dubliniensis; in [9]) was less than 50 µg in each case. In addition, the Activity with Saccharomyces cerevisiae, in the experiment on Escherichia coli [11], in the experiment on Klebsiella pneumoniae [12], in the experiment with Cryptococcus neoformans and with Candida tropicalis was less than 50 µg in each case.
Regarding `COC(=O)[C@H](Cc1ccccc1)NC(=O)[C@@H]([C@@H](O)c1ccccc1)N1CN(C)[C@@H](CC(C)C)C1=O` (mixture of isomers), the Activity in the experiment with Kocuria rhizophila [3] was less than 50 µg; in the experiment with Staphylococcus aureus [6], less than 50 µg; in the experiment on Candida albicans, less than 50 µg; in experiment [8], 6.2 µg; with Candida dubliniensis, less than 50 µg; in [9], 12.5 µg. The Activity in the experiment on Saccharomyces cerevisiae is less than 50 µg; in the experiment on Escherichia coli [11], 3.1 µg; with Klebsiella pneumoniae [12], 6.2 µg; in the experiment on Cryptococcus neoformans, less than 50 µg; with Candida tropicalis, less than 50 µg.
For `CC[C@H](C)[C@H](NC(=O)[C@@H]([C@@H](O)c1ccccc1)N1CN(C)[C@@H](CC(C)C)C1=O)C(=O)OC` (mixture of isomers), the Activity (in the experiment on Kocuria rhizophila [3]; in the experiment with Staphylococcus aureus [6]; in the experiment with Candida albicans; in [8]; in the experiment with Candida dubliniensis; in [9]) was less than 50 µg in each case. The Activity with Saccharomyces cerevisiae, in the experiment on Escherichia coli [11], in the experiment with Klebsiella pneumoniae [12], in the experiment on Cryptococcus neoformans and with Candida tropicalis was less than 50 µg in each case.
For the compound `COC(=O)[C@H](CC(C)C)NC(=O)[C@@H](NC(=O)[C@H](CC(C)C)N(C)C)[C@@H](Oc1ccc(C=O)cc1)c1ccccc1` (mixture of isomers), the Activity (in the experiment with Kocuria rhizophila [3]; with Staphylococcus aureus [6]; in the experiment on Candida albicans; in experiment [8]; in the experiment with Candida dubliniensis; in experiment [9]) was less than 50 µg in each case. Further, the Activity in the experiment on Saccharomyces cerevisiae, in the experiment with Escherichia coli [11], in the experiment on Klebsiella pneumoniae [12], in the experiment on Cryptococcus neoformans and with Candida tropicalis was less than 50 µg each time.
For `COC(=O)[C@H](CC(C)C)NC(=O)[C@H](NC(=O)[C@H](CC(C)C)N(C)C)[C@H](Oc1ccc(C=O)cc1)c1ccccc1` (mixture of isomers), the Activity (with Kocuria rhizophila [3]; with Staphylococcus aureus [6]; in the experiment on Candida albicans; in [8]; in the experiment on Candida dubliniensis; in [9]) was less than 50 µg each time. The Activity in the experiment with Saccharomyces cerevisiae, with Escherichia coli [11], in the experiment with Klebsiella pneumoniae [12], with Cryptococcus neoformans and in the experiment on Candida tropicalis was less than 50 µg in each case.
Regarding `COC(=O)[C@H](CC(C)C)NC(=O)[C@H](NC(=O)[C@H](CC(C)C)NC(=O)OCc1ccccc1)[C@@H](O)c1ccccc1` (mixture of isomers), the Activity (with Kocuria rhizophila [3]; in the experiment with Staphylococcus aureus [6]; in the experiment with Candida albicans; in [8]; in the experiment with Candida dubliniensis; in experiment [9]) was less than 50 µg throughout. Besides, the Activity with Saccharomyces cerevisiae, with Escherichia coli [11], in the experiment with Klebsiella pneumoniae [12], in the experiment with Cryptococcus neoformans and in the experiment with Candida tropicalis was less than 50 µg in each case.
With `COC(=O)[C@H](Cc1ccccc1)NC(=O)[C@H](NC(=O)[C@H](CC(C)C)NC(=O)OCc1ccccc1)[C@@H](O)c1ccccc1` (mixture of isomers), the Activity (in the experiment on Kocuria rhizophila [3]; in the experiment on Staphylococcus aureus [6]; in the experiment on Candida albicans; in [8]; in the experiment with Candida dubliniensis; in [9]) was less than 50 µg in each case. Further, the Activity in the experiment with Saccharomyces cerevisiae, in the experiment on Escherichia coli [11], with Klebsiella pneumoniae [12], in the experiment with Cryptococcus neoformans and in the experiment on Candida tropicalis was less than 50 µg in each case.
